Source: ChEMBL document CHEMBL3297713, “Discovery, optimization, and biological evaluation of 5-(2-(trifluoromethyl)phenyl)indazoles as a novel class of transient receptor potential A1 (TRPA1) antagonists” (J Med Chem, 2014)

Target: Transient receptor potential cation channel subfamily A member 1 (Homo sapiens, UniProt O75762)
Assay: Antagonist activity at human TRPA1 expressed in CHO-TREX cells assessed as inhibition of cinnamaldehyde-induced calcium flux incubated 10 mins prior to cinnamaldehyde addition by FLIPR assay relative to control
Assay type: cell-based
In short: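 TRPA1-expressing CHO-TREX cells, channel expression induced with tetracycline (0.5 µg/mL human, 1 µg/mL mouse or rat). Cells loaded with Fluo4-AM for 90 min at room temperature, washed, then test agent added in HBSS/20 mM HEPES/2.5 mM probenecid/0.1% BSA. Agonist added 10 min later at EC80: human cinnamaldehyde 30 µM, AITC 2.5 µM, dibenzoxazepine-carboxamide 5 nM; rat and mouse cinnamaldehyde 40 µM. FLIPR calcium flux; mean of triplicates fitted to sigmoidal dose-response curves.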

Transient receptor potential cation channel subfamily A member 1, sequence (O75762 whole entry): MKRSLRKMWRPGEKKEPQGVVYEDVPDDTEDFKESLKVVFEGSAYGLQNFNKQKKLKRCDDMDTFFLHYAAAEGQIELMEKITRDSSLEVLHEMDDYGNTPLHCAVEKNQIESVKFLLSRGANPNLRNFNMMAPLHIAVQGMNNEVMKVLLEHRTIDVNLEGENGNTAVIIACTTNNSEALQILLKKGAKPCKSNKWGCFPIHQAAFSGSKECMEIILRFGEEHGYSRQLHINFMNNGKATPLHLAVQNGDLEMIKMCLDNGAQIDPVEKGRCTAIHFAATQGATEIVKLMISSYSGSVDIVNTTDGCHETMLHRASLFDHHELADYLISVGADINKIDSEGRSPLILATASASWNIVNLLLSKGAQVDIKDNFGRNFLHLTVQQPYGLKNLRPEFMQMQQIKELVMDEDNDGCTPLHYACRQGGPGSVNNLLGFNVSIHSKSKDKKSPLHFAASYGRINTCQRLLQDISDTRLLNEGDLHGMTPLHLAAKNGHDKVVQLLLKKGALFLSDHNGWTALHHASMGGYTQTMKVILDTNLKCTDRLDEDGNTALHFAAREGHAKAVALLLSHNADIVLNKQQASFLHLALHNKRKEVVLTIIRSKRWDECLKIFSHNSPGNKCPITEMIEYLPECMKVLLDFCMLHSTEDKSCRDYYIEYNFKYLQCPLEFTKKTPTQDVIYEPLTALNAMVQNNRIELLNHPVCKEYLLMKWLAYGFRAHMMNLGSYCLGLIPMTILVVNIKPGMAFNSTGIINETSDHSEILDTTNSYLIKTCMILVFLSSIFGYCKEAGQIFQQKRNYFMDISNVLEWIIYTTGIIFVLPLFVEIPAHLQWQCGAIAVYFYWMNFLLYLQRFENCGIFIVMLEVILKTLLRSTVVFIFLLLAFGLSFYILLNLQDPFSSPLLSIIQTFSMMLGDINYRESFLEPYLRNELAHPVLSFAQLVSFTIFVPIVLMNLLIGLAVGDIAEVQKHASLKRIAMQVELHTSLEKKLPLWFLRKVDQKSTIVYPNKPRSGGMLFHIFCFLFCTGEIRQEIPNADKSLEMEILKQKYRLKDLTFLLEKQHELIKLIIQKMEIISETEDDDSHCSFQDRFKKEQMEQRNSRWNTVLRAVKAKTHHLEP

Row | Compound | IC50 | inhibition
1 | Fc1cccc(-c2ccc3[nH]ncc3c2)c1C(F)(F)F | 8.9 µM | 97%
2 | c1ccc(-c2ccc3[nH]ncc3c2)cc1 | > 30 µM | 
3 | FC(F)(F)c1ccccc1-c1cc2cn[nH]c2cc1C1CC1 | 0.061 µM | 99%
4 | Fc1ccc(C(F)(F)F)c(-c2ccc3[nH]ncc3c2)c1 | 0.306 µM | 98%
5 | Cc1n[nH]c2ccc(-c3ccccc3C(F)(F)F)cc12 | 3.09 µM | 83%
6 | FC(F)(F)Oc1ccccc1-c1ccc2[nH]ncc2c1 | 3.43 µM | 97%
7 | FC(F)Oc1cc2[nH]ncc2cc1-c1ccccc1C(F)(F)F | 0.05 µM | 98%
8 | CCc1cc2[nH]ncc2cc1-c1ccccc1C(F)(F)F | 0.05 µM | 100%
